ChEMBL document CHEMBL1165951, “Improved synthesis and in vitro/in vivo activities of natural product-inspired, artificial glutamate analogs” (Bioorg Med Chem, 2010)
The source made the active and inactive calls. The rule behind the calls is not given here.

molecular target: Glutamate NMDA receptor (Rattus norvegicus) (UniProt P35439+Q00959+Q00960+Q00961+Q62645+Q8VHN2+Q9R1M7); experiment: Binding affinity to rat brain NMDA receptor at 10 uM by radioligand displacement assay; settings: not given
Outline: (§1)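 Radioligand displacement at AMPA, kainate and NMDA ionotropic glutamate receptor sites in rat brain synaptic membranes, with test compound at 1 × 10−5 M.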

Row | Compound | Activity
1 | O=C(O)C[C@]12O[C@@H]3[C@@H](O)[C@@H](O)CO[C@@H]3[C@H]1CN[C@@H]2C(=O)O | inactive
2 | O=C(O)C[C@]12O[C@@H]3CCCO[C@@H]3[C@H]1CN[C@@H]2C(=O)O | inactive
3 | O=C(O)C[C@]12O[C@@H]3[C@@H](O)[C@@H](O)CCO[C@@H]3[C@H]1CN[C@@H]2C(=O)O | inactive
4 | O=C(O)C[C@]12O[C@@H]3CCCCO[C@@H]3[C@H]1CN[C@@H]2C(=O)O | inactive

organism: Rattus norvegicus; experiment: Binding affinity to rat brain kainate receptor at 10 uM by radioligand displacement assay; settings: not given; outline: as §1

Row | Compound | Activity
5 | O=C(O)C[C@]12O[C@@H]3[C@@H](O)[C@@H](O)CO[C@@H]3[C@H]1CN[C@@H]2C(=O)O | inactive
6 | O=C(O)C[C@]12O[C@@H]3CCCO[C@@H]3[C@H]1CN[C@@H]2C(=O)O | inactive
7 | O=C(O)C[C@]12O[C@@H]3[C@@H](O)[C@@H](O)CCO[C@@H]3[C@H]1CN[C@@H]2C(=O)O | inactive
8 | O=C(O)C[C@]12O[C@@H]3CCCCO[C@@H]3[C@H]1CN[C@@H]2C(=O)O | inactive

organism: Rattus norvegicus; experiment: Binding affinity to glutamate receptor in rat hippocampal neurons assessed as reduction of action potential firing frequency at 10 uM by current- and voltage-clump electrophysiological analysis; format: tissue-based; settings: Hippocampus
Outline: (§2)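 Cultured hippocampal neurons were recorded by current clamp, read as action potential firing frequency, and by voltage clamp, read as charge transfer during spontaneous excitatory synaptic currents. The value is the percent reduction, n = 3.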

Row | Compound | inhibition [%]
9 | O=C(O)C[C@]12O[C@@H]3C=CCN[C@@H]3[C@H]1CN[C@@H]2C(=O)O (relative stereo) | 52

test system: Mus musculus; experiment: Effect on neurological behavior in mouse assessed as induction of hyperactivity at 20 ug, icv up to 50 mins; format: functional, organism-based; settings: not given
Outline: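 Racemic analog given to mice as a single intracranial (ICV) injection of 20 μg/mouse. Behaviour was then observed, with the type and duration of any change in activity recorded. Animals were kept according to the NRC Guide for the Care and Use of Laboratory Animals.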

Row | Compound | Activity
10 | O=C(O)C[C@]12O[C@@H]3[C@@H](O)[C@@H](O)CO[C@@H]3[C@H]1CN[C@@H]2C(=O)O | inactive
11 | O=C(O)C[C@]12O[C@@H]3CCCCN[C@@H]3[C@H]1CN[C@@H]2C(=O)O (relative stereo) | inactive
12 | O=C(O)C[C@]12O[C@@H]3[C@@H](O)[C@@H](O)CN[C@@H]3[C@H]1CN[C@@H]2C(=O)O (relative stereo) | inactive
13 | O=C(O)C[C@]12O[C@@H]3C=CCO[C@@H]3[C@H]1CN[C@@H]2C(=O)O (relative stereo) | inactive
14 | O=C(O)C[C@]12O[C@@H]3CCCO[C@@H]3[C@H]1CN[C@@H]2C(=O)O | Active
15 | O=C(O)C[C@]12O[C@@H]3[C@@H](O)[C@@H](O)CCO[C@@H]3[C@H]1CN[C@@H]2C(=O)O | Active
16 | O=C(O)C[C@]12O[C@@H]3CCCN[C@@H]3[C@H]1CN[C@@H]2C(=O)O (relative stereo) | inactive
17 | O=C(O)C[C@]12O[C@@H]3CCCCO[C@@H]3[C@H]1CN[C@@H]2C(=O)O | Active
18 | O=C(O)C[C@]12O[C@@H]3C=CCN[C@@H]3[C@H]1CN[C@@H]2C(=O)O (relative stereo) | inactive
19 | O=C(O)C[C@]12O[C@@H]3C=CCCN[C@@H]3[C@H]1CN[C@@H]2C(=O)O (relative stereo) | inactive
20 | O=C(O)C[C@]12O[C@@H]3C=CCCO[C@@H]3[C@H]1CN[C@@H]2C(=O)O (relative stereo) | Active
21 | O=C(O)C[C@]12O[C@@H]3[C@@H](O)[C@@H](O)CCN[C@@H]3[C@H]1CN[C@@H]2C(=O)O (relative stereo) | inactive

organism: Rattus norvegicus; experiment: Binding affinity to rat brain AMPA receptor at 10 uM by radioligand displacement assay; settings: not given; outline: as §1

Row | Compound | Activity
22 | O=C(O)C[C@]12O[C@@H]3[C@@H](O)[C@@H](O)CO[C@@H]3[C@H]1CN[C@@H]2C(=O)O | inactive
23 | O=C(O)C[C@]12O[C@@H]3CCCO[C@@H]3[C@H]1CN[C@@H]2C(=O)O | inactive
24 | O=C(O)C[C@]12O[C@@H]3[C@@H](O)[C@@H](O)CCO[C@@H]3[C@H]1CN[C@@H]2C(=O)O | inactive
25 | O=C(O)C[C@]12O[C@@H]3CCCCO[C@@H]3[C@H]1CN[C@@H]2C(=O)O | inactive

organism: Rattus norvegicus; experiment: Binding affinity to glutamate receptor in rat hippocampal neurons assessed as reduction of spontaneous excitatory synaptic current at 10 uM by current- and voltage-clump electrophysiological analysis; format: tissue-based; settings: Hippocampus; outline: as §2

Row | Compound | inhibition [%]
26 | O=C(O)C[C@]12O[C@@H]3C=CCN[C@@H]3[C@H]1CN[C@@H]2C(=O)O (relative stereo) | 31
